Data reported in article PMC5091360 (Science Advances, 2016).

How the values were obtained:
[1] = tested on: IgD2-3 domains from human VEGFR-3; assay: VEGF-C binding to recombinant VEGFR-3 IgD2-3; settings: synthetic peptide added; FLISA, duplicate wells
human VEGFR-1 [2] = assay: FLISA binding assay, NRP-2 to VEGFR-1; settings: rat NRP-2; peptide 100 μg/ml; FLISA, duplicate wells
Outline: (§1)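 Human VEGFR-1 extracellular domain coated at 200 ng per well in PBS overnight at 4°C, then blocked with Odyssey blocking buffer. Wells incubated with NRP-1 or NRP-2 in PBS with 10% (v/v) DMSO and 10% blocking buffer, with or without peptide (100 μg/ml). Bound NRP detected with goat anti-NRP-1 or anti-NRP-2 serum (1:100), then IRDye 680LT anti-goat, by infrared scanning. Duplicate wells; ANOVA with Tukey.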

human FGFR-1 = assay: growth factor binding assay; settings: FGF-1 20 ng/ml; peptide 100 μg/ml; FLISA, duplicate wells
Outline: (§2)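 Human FGFR-1 or PDGFR-β coated at 200 ng per well in PBS overnight at 4°C and blocked. Wells incubated with human FGF-1 or PDGF-BB (each 20 ng/ml) in PBS with 10% (v/v) DMSO and 10% blocking buffer, with or without peptide (100 μg/ml). Bound ligand detected with goat antiserum (1:200), then IRDye 680LT anti-goat, by infrared fluorescence. Duplicate wells; ANOVA with Tukey.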

human PDGFR-β = assay: growth factor binding assay; settings: PDGF-BB 20 ng/ml; peptide 100 μg/ml; FLISA, duplicate wells
Outline: as §2

[3] = presence in the vitreous humor after topical application; type: in vivo; settings: applied topically
human VEGFR-1 [4] = assay: FLISA binding assay, NRP-1 to VEGFR-1; settings: human NRP-1; peptide 100 μg/ml; FLISA, duplicate wells
Outline: as §1

[5] = solubility in Matrigel compared to aqueous media; type: physicochemical
[6] = tested on: IgD2 domain from human VEGFR-3; assay: VEGF-C binding to recombinant VEGFR-3 IgD2; settings: synthetic peptide added; FLISA, duplicate wells

WVCSGG
inhibition of VEGF-C binding to IgD2-3 [1]: both prevented binding of VEGF-C to IgD2 and IgD2-3
effect on NRP-2 interaction with VEGFR-1 (human VEGFR-1 [2]): not affected by peptide PCAIWF or WVCSGG
effect on binding of basic human FGF to FGFR-1α (human FGFR-1): no effect
effect on binding of PDGF-BB to PDGFR-β (human PDGFR-β): no effect
presence in the vitreous humor after topical application [3]: not found in the vitreous humor if applied topically to the retina
effect on NRP-1 interaction with VEGFR-1 (human VEGFR-1 [4]): not affected by peptide PCAIWF or WVCSGG
solubility in Matrigel [5]: fairly soluble in Matrigel compared to aqueous media
inhibition of VEGF-C binding to IgD2 [6]: both prevented binding of VEGF-C to IgD2 and IgD2-3
